Laboratory results reported in ChEMBL document CHEMBL1121813, “Dihydrochalcone sweeteners. A study of the atypical temporal phenomena” (1981).

Columns and labels:
Type in all cases: functional
Homo sapiens [1] = species: Homo sapiens; assay: Other taste character at a concentration of 2000 ppm (mean value)
Summary of the method: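 Trained human panel tasted aqueous solutions of each compound. Aftertaste is scored as the percentage of judgments reporting one, with its character coded sweet (s), bitter (b) or bitter-sweet (bs).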

Homo sapiens [2] = species: Homo sapiens; assay: Percentage of judgments reporting an aftertaste at a concentration of 2000 ppm
Summary of the method: (§1)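 Trained judges tasted aqueous solutions of the compounds, which had to be ≥95 weight percent pure and to have passed mutagenicity and single oral dose toxicity screening. The value is the percentage of panel judgments reporting an aftertaste. Where given, its character is recorded as sweet, bitter or bitter-sweet.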

Homo sapiens [3] = species: Homo sapiens; assay: Sour character at a concentration of 2000 ppm (mean value)
Summary of the method: (§2)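 Trained human sensory panel (Swartz method) tasted dilute aqueous solutions of the compounds, which had to be ≥95 weight percent pure and free of mutagenicity and toxicity. Taste character is reported as the mean value with 2S_m limits. Data deviating excessively at the 95% confidence level were rejected by the t-value method.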

Homo sapiens [4] = species: Homo sapiens; assay: Experimentally determined perceived intensity of compound at a concentration of 2000 ppm (mean value)
Summary of the method: (§3)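 Trained human sensory panel of judges tasted aqueous solutions of the compound. Samples had to be ≥95 weight % pure (HPLC, proton titration, Karl Fischer), non-mutagenic in five Salmonella typhimurium strains with and without microsomal activation, and non-toxic in a single-oral-dose mouse test. Perceived intensity (Ip) was read from time–intensity curves at 4- or 6-s intervals and averaged. Outliers at the 95% level were rejected by t-value. Values reported as mean (2Sm).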

Homo sapiens [5] = species: Homo sapiens; assay: Intensity calculated on a weight basis relative to an 85500 ppm sucrose solution at a concentration of 2000 ppm (mean value)
Summary of the method: (§4)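 Trained human panel tasted aqueous solutions of purity-checked (≥95 weight percent) compounds cleared for mutagenicity and mouse oral toxicity. Weight-basis intensity I_w = perceived intensity × (85500 ppm sucrose / compound concentration in ppm). The mean is reported with 2S_m limits; data deviating excessively at 95% confidence were rejected by the t-value method.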

Homo sapiens [6] = species: Homo sapiens; assay: Sweet / Bitter character at a concentration of 2000 ppm (mean value)
Homo sapiens [7] = species: Homo sapiens; assay: Salty character at a concentration of 2000 ppm (mean value); summary of the method: as §2
Homo sapiens [8] = species: Homo sapiens; assay: Intensity calculated on a molar basis relative to a 0.25 M sucrose solution at a concentration of 2000 ppm (mean value)
Summary of the method: (§5)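 Trained human judges tasted aqueous solutions of the test compound; compounds were first required to be ≥95 weight percent pure and free of mutagenicity (five Salmonella typhimurium strains, ± microsomal activation) and of single oral dose mouse toxicity. Molar intensity I_m = perceived intensity × (0.25 M sucrose / compound molar concentration). The mean is reported with 2S_m limits; outliers were rejected at 95% confidence by t-value.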

Homo sapiens [9] = species: Homo sapiens; assay: Bitter character at a concentration of 2000 ppm (mean value)
Summary of the method: (§6)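 Trained human panel tasted aqueous solutions. Each judge reported whether there was an aftertaste and its character (sweet, bitter or bitter-sweet). The value is the percentage of judgments reporting a bitter aftertaste.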

Homo sapiens [10] = species: Homo sapiens; assay: Sweet character at a concentration of 2000 ppm (mean value); summary of the method: as §2
Homo sapiens [11] = species: Homo sapiens; assay: Number of taste judgments per compound
Homo sapiens [12] = species: Homo sapiens; assay: Salty character at a concentration of 251 ppm (mean value); summary of the method: as §2
Homo sapiens [13] = species: Homo sapiens; assay: Other taste character at a concentration of 251 ppm (mean value); summary of the method: as §2
Homo sapiens [14] = species: Homo sapiens; assay: Percentage of judgments reporting an aftertaste at a concentration of 251 ppm and character thereof
Summary of the method: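 Trained human sensory panel; compounds tasted in aqueous solution. Before panel work, compounds had to be ≥95 weight percent pure (HPLC, proton titration, Karl Fischer) and free of mutagenicity (five Salmonella typhimurium strains, ± microsomal activation) and single oral dose mouse toxicity. Value is the percentage of judgments reporting an aftertaste, with its character recorded as sweet, bitter or bitter-sweet.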

Homo sapiens [15] = species: Homo sapiens; assay: Intensity calculated on a weight basis relative to an 85500 ppm sucrose solution at a concentration of 251 ppm (mean value); summary of the method: as §4
Homo sapiens [16] = species: Homo sapiens; assay: Experimentally determined perceived intensity of compound at a concentration of 251 ppm (mean value); summary of the method: as §3
Homo sapiens [17] = species: Homo sapiens; assay: Sour character at a concentration of 251 ppm (mean value); summary of the method: as §2
Homo sapiens [18] = species: Homo sapiens; assay: Sweet character at a concentration of 251 ppm (mean value); summary of the method: as §2
Homo sapiens [19] = species: Homo sapiens; assay: Sweet / Bitter character at a concentration of 251 ppm (mean value); 51/49
Homo sapiens [20] = species: Homo sapiens; assay: Bitter character at a concentration of 251 ppm (mean value); summary of the method: as §6
Homo sapiens [21] = species: Homo sapiens; assay: Intensity calculated on a molar basis relative to a 0.25 M sucrose solution at a concentration of 251 ppm (mean value); summary of the method: as §5
Homo sapiens [22] = species: Homo sapiens; assay: Sour character at a concentration of 260 ppm (mean value)
Homo sapiens [23] = species: Homo sapiens; assay: Sweet / Bitter character at a concentration of 260 ppm (mean value); 94/6
Homo sapiens [24] = species: Homo sapiens; assay: Intensity calculated on a weight basis relative to an 85500 ppm sucrose solution at a concentration of 260 ppm (mean value); summary of the method: as §4
Homo sapiens [25] = species: Homo sapiens; assay: Salty character at a concentration of 260 ppm (mean value)
Homo sapiens [26] = species: Homo sapiens; assay: Bitter character at a concentration of 260 ppm (mean value); summary of the method: as §6
Homo sapiens [27] = species: Homo sapiens; assay: Other taste character at a concentration of 260 ppm (mean value); summary of the method: as §2
Homo sapiens [28] = species: Homo sapiens; assay: Intensity calculated on a molar basis relative to a 0.25 M sucrose solution at a concentration of 260 ppm (mean value); summary of the method: as §5
Homo sapiens [29] = species: Homo sapiens; assay: Experimentally determined perceived intensity of compound at a concentration of 260 ppm (mean value); summary of the method: as §3
Homo sapiens [30] = species: Homo sapiens; assay: Percentage of judgments reporting an aftertaste at a concentration of 260 ppm and character thereof; summary of the method: as §1
Homo sapiens [31] = species: Homo sapiens; assay: Sweet character at a concentration of 260 ppm (mean value)
Homo sapiens [32] = species: Homo sapiens; assay: Other taste character at a concentration of 250 ppm (mean value); summary of the method: as §2
Homo sapiens [33] = species: Homo sapiens; assay: Percentage of judgments reporting an aftertaste at a concentration of 250 ppm and character thereof; summary of the method: as §1
Homo sapiens [34] = species: Homo sapiens; assay: Sweet / Bitter character at a concentration of 250 ppm (mean value); 14/86
Homo sapiens [35] = species: Homo sapiens; assay: Sweet character at a concentration of 250 ppm (mean value); summary of the method: as §2
Homo sapiens [36] = species: Homo sapiens; assay: Intensity calculated on a molar basis relative to a 0.25 M sucrose solution at a concentration of 250 ppm (mean value); summary of the method: as §5
Homo sapiens [37] = species: Homo sapiens; assay: Experimentally determined perceived intensity of compound at a concentration of 250 ppm (mean value); summary of the method: as §3
Homo sapiens [38] = species: Homo sapiens; assay: Salty character at a concentration of 250 ppm (mean value); summary of the method: as §2
Homo sapiens [39] = species: Homo sapiens; assay: Intensity calculated on a weight basis relative to an 85500 ppm sucrose solution at a concentration of 250 ppm (mean value); summary of the method: as §4
Homo sapiens [40] = species: Homo sapiens; assay: Bitter character at a concentration of 250 ppm (mean value); summary of the method: as §6
Homo sapiens [41] = species: Homo sapiens; assay: Sour character at a concentration of 250 ppm (mean value); summary of the method: as §2
Homo sapiens [42] = species: Homo sapiens; assay: Intensity calculated on a weight basis relative to an 85500 ppm sucrose solution at a concentration of 246 ppm (mean value); summary of the method: as §4
Homo sapiens [43] = species: Homo sapiens; assay: Intensity calculated on a molar basis relative to a 0.25 M sucrose solution at a concentration of 246 ppm (mean value); summary of the method: as §5
Homo sapiens [44] = species: Homo sapiens; assay: Sour character at a concentration of 246 ppm (mean value)
Homo sapiens [45] = species: Homo sapiens; assay: Bitter character at a concentration of 246 ppm (mean value); summary of the method: as §6
Homo sapiens [46] = species: Homo sapiens; assay: Salty character at a concentration of 246 ppm (mean value)
Homo sapiens [47] = species: Homo sapiens; assay: Sweet / Bitter character at a concentration of 246 ppm (mean value); 44/56
Homo sapiens [48] = species: Homo sapiens; assay: Experimentally determined perceived intensity of compound at a concentration of 246 ppm (mean value); summary of the method: as §3
Homo sapiens [49] = species: Homo sapiens; assay: Sweet character at a concentration of 246 ppm (mean value)
Homo sapiens [50] = species: Homo sapiens; assay: Percentage of judgments reporting an aftertaste at a concentration of 246 ppm and character thereof; summary of the method: as §1
Homo sapiens [51] = species: Homo sapiens; assay: Other taste character at a concentration of 246 ppm (mean value); summary of the method: as §2
Homo sapiens [52] = species: Homo sapiens; assay: Intensity calculated on a weight basis relative to an 85500 ppm sucrose solution at a concentration of 240 ppm (mean value); summary of the method: as §4
Homo sapiens [53] = species: Homo sapiens; assay: Experimentally determined perceived intensity of compound at a concentration of 240 ppm (mean value); summary of the method: as §3
Homo sapiens [54] = species: Homo sapiens; assay: Intensity calculated on a molar basis relative to a 0.25 M sucrose solution at a concentration of 240 ppm (mean value); summary of the method: as §5
Homo sapiens [55] = species: Homo sapiens; assay: Percentage of judgments reporting an aftertaste at a concentration of 240 ppm and character thereof; summary of the method: as §1
Homo sapiens [56] = species: Homo sapiens; assay: Bitter character at a concentration of 240 ppm (mean value); summary of the method: as §6
Homo sapiens [57] = species: Homo sapiens; assay: Sweet character at a concentration of 240 ppm (mean value); summary of the method: as §2
Homo sapiens [58] = species: Homo sapiens; assay: Sour character at a concentration of 240 ppm (mean value); summary of the method: as §2
Homo sapiens [59] = species: Homo sapiens; assay: Sweet / Bitter character at a concentration of 240 ppm (mean value); 7/93
Homo sapiens [60] = species: Homo sapiens; assay: Salty character at a concentration of 240 ppm (mean value); summary of the method: as §2
Homo sapiens [61] = species: Homo sapiens; assay: Other taste character at a concentration of 240 ppm (mean value); summary of the method: as §2

COc1ccc(C2OC[C@@H]3OC(O)[C@@H](O)[C@H](O)[C@H]3O2)cc1O (stereo partly specified)
Taste character (Homo sapiens [1]): 0 | Judgments (Homo sapiens [2]): 0 | Taste character (Homo sapiens [3]): 0 | IP (Homo sapiens [4]): 0.3 | IW (Homo sapiens [5]): 10 | Taste character (Homo sapiens [6]): 0 | Taste character (Homo sapiens [7]): 0 | IM (Homo sapiens [8]): 10 | Taste character (Homo sapiens [9]): 100 | Taste character (Homo sapiens [10]): 0 | Judgments (Homo sapiens [11]): 1

CCCOc1ccc(CCC(=O)c2c(O)cc(OCC(=O)[O-])cc2O)cc1O.[Na+]
Taste character (Homo sapiens [12]): 0 | Taste character (Homo sapiens [13]): 23 | Judgments (Homo sapiens [14]): 100 | IW (Homo sapiens [15]): 240 | IP (Homo sapiens [16]): 0.72 | Taste character (Homo sapiens [17]): 0 | Taste character (Homo sapiens [18]): 39 | Taste character (Homo sapiens [19]): 51 | Taste character (Homo sapiens [20]): 38 | IM (Homo sapiens [21]): 300 | Judgments (Homo sapiens [11]): 12

COc1ccc(CCC(=O)c2c(O)cc(OCC(=O)[O-])cc2O)cc1O.[Na+]
Taste character (Homo sapiens [22]): 0 | Taste character (Homo sapiens [23]): 94 | IW (Homo sapiens [24]): 300 | Taste character (Homo sapiens [25]): 0 | Taste character (Homo sapiens [26]): 5 | Taste character (Homo sapiens [27]): 19 | IM (Homo sapiens [28]): 330 | IP (Homo sapiens [29]): 0.9 | Judgments (Homo sapiens [30]): 100 | Judgments (Homo sapiens [11]): 12 | Taste character (Homo sapiens [31]): 76

O=C([O-])COc1cc(O)c(C(=O)CCc2ccc(Cl)c(O)c2)c(O)c1.[Na+]
Taste character (Homo sapiens [32]): 19 | Judgments (Homo sapiens [33]): 0 | Taste character (Homo sapiens [34]): 14 | Taste character (Homo sapiens [35]): 11 | IM (Homo sapiens [36]): 31 | IP (Homo sapiens [37]): 0.28 | Taste character (Homo sapiens [38]): 0 | IW (Homo sapiens [39]): 27 | Taste character (Homo sapiens [40]): 70 | Judgments (Homo sapiens [11]): 12 | Taste character (Homo sapiens [41]): 0

O=C([O-])COc1cc(O)c(C(=O)CCc2cccc(O)c2)c(O)c1.[Na+]
IW (Homo sapiens [42]): 76 | IM (Homo sapiens [43]): 79 | Taste character (Homo sapiens [44]): 0 | Taste character (Homo sapiens [45]): 49 | Taste character (Homo sapiens [46]): 0 | Taste character (Homo sapiens [47]): 44 | IP (Homo sapiens [48]): 0.22 | Taste character (Homo sapiens [49]): 38 | Judgments (Homo sapiens [50]): 62 | Judgments (Homo sapiens [11]): 12 | Taste character (Homo sapiens [51]): 13

COc1ccc(CCCc2c(O)cc(O)cc2O)cc1O
IW (Homo sapiens [52]): 89 | IP (Homo sapiens [53]): 0.25 | IM (Homo sapiens [54]): 76 | Judgments (Homo sapiens [55]): 0 | Taste character (Homo sapiens [56]): 88 | Taste character (Homo sapiens [57]): 7 | Taste character (Homo sapiens [58]): 0 | Taste character (Homo sapiens [59]): 7 | Taste character (Homo sapiens [60]): 0 | Taste character (Homo sapiens [61]): 5 | Judgments (Homo sapiens [11]): 12
